These results are taken from the RNAGym collection of RNA variant scans (doi:10.1126/science.aae0568).

To fix the notation:
B1: tRNA (parent)
chain: GUUCCGUUGGCGUAAUGGUAACGCGUCUCCCUCCUAAGGAGAAGACUGCGGGUUCGAGUCCCGUACGGAACG

This sample holds only a part of the variants without activity.

In this series the parent is B1. In words: yeast fitness relative to wild type (ratio to wild type); higher = fitter; tRNA-Arg(CCU), competitive growth, 37 C, YPD. A digest of the protocol: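 The tRNA-Arg(CCU) gene variants were made by chemical synthesis with a 3% per-site mutation rate at 69 sites and inserted at the native genomic locus of Saccharomyces cerevisiae. After pooling, the strains were competed in YPD at 37°C for 24 hours in six parallel replicates. Gene amplicons from the start population and each end population were read by 100-nucleotide paired-end sequencing, and Darwinian fitness relative to wild type was taken from genotype frequency changes. Genotypes needed ≥ 100 starting reads, and estimates < 0.5 were set to 0.5.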
For GUUGCGUUGGCGUAAUGGUAACGCGUCUCCCUCCUAAGGAGAUGACUGCGCGUUCGAGUCCCGUACGGAACG [C4G A43U G51C], the yeast fitness is at most 0.5.

For the variant GUUACGUUGGCGUAAUAGUAACGCGUCUCCCUCCUAAGGAAAAGACUGCGGGUUCGAGUCCCGUACAGAACG [C4A G17A G41A G67A], the yeast fitness is at most 0.5.

Turning to GUUCCGUUGGGGUAAUGGUAACGCGUCUUUCUCCUAAGGAGAAGACUGCGGGUACGAGUCCCGUACGGAACG [C11G C29U C30U U54A], the yeast fitness is at most 0.5.

Regarding GUUCCGUUGGCGUAAUCGUAACGCGUCUCCCUCCUAAGGAGAAGACUGCGGGUUCGAGUCCCAUAUGGAACG [G17C G63A C66U], the yeast fitness is at most 0.5.

With GUUCCGCUGGCGUAAUGGUAACGCGUCUCCCUCCUAAGGAGAAGACUGCGGGUUCGAGUCCCGAACGUAACG [U7C U64A G68U], the yeast fitness was at most 0.5.

As for GUUCCGUUGGGAUAAUGGUAAUGCGUCUCCCUCCUAAGAAGAAGACUGCGGGUUCGAGUCCCGAACGGAACG [C11G G12A C22U G39A U64A], the yeast fitness is at most 0.5.

Take GUUCCGUUGGCGUAAUGGUAACGCGUCUCCCCCAUAAGGCGAAGACUGCGGGUCCGAGUCCCGUAUGGAACG [U32C C34A A40C U54C C66U]: the yeast fitness amounted to 0.534.

Consider GUUCCGUUGGCGUAAUGGUAACGCGUCUCCCUCCUAAGGAGAAGACUGCGCGUUCGAGUCCCGUAUGGAACG [G51C C66U], for which the yeast fitness worked out at 0.565.

Turning to GUUCCGUUGGCGUAAUGGUAACGCGUCUCCCUCCUAAGGAGAAGACUGUGGGUUCGAGUCCUGUACAGAACG [C49U C62U G67A], the yeast fitness was 0.573.

Turning to GUUCCGUUGGCGUAAUGGUACCGCGUCUCCCUCCUAAGGAGAAGACAGCGGGUUCGAGUUCCGUACCGUACG [A21C U47A C60U G67C A69U], the yeast fitness was 0.574.

Turning to GCUCCGUUGGCGUCGAGGUAACGCGUCUCCCUCCUAAGGAGAAGACUGCGGGUUCGAGUCCCGUACGGAACG [U2C A14C A15G U16A], the yeast fitness was at most 0.5.

With GUUCCGUUGGCGUAAUGGUAACGCCUCUGCCUCCUAAGGAGAAGACUGCGGGUUCGAGUGCCGUACGGAACG [G25C C29G C60G], the yeast fitness is at most 0.5.

For the variant GUUGCGUUGGCGUAAUGGCAACGCGUCUCCCUCCUAAGGAGAAGACUCCGGGUUCGAGUCCCGUACGGCACG [C4G U19C G48C A69C], the yeast fitness came out at 0.602.

Take GUUCCGCGGGCGUAAUGGUAACGCGUCUCCCUCCUAAGGAGAAGACUGCGGGUUCGAGUCCCGUACGGAACG [U7C U8G]: the yeast fitness worked out at 0.697.

GUUCUGUUGGCGUAAUGGUAAUGCGUCUCCCUCCUAUGGAGAAGACUGCGGGUUCGAGUCCCGUACGGAACG [C5U C22U A37U]: the yeast fitness came out at 0.535.

Consider GUUCCGUUGGCGUAAUGGUAGCGCGUCUCCCUCGUAAGGAGAAGACUGCGGGUUCGAGUCUCGUACGGACCG [A21G C34G C61U A70C], for which the yeast fitness came to 0.555.

Regarding GUUCCGGUGGCGUAGUGGUAACGCGUUUCCCUCCUAAGGAGAAGACUGCGGGUUCGAGUCCCGUACGAAACG [U7G A15G C27U G68A], the yeast fitness was at most 0.5.

Regarding GUUACGUUGGCGUAAUGGUAACGCGUCUCUCUCCUAAGGAGAAGACUGCGGGUUCGAGUCCCGUACGGAACG [C4A C30U], the yeast fitness is 0.756.

With GUUCCGUUGGAGUAAUGGGAACGCGUCUCCCUCCUGAGGAGAAGACUGCGGGUCCGAGUCCCGUUCGGAACG [C11A U19G A36G U54C A65U], the yeast fitness was 0.538.

For the variant GUUCCGUUGCCGUGAUGGUAACGCGUCUCCCUCCUAAGGAGAAGACUGCGGGUUCGAGUCCUGUACGGAACG [G10C A14G C62U], the yeast fitness was at most 0.5.

For GGUCCGUUGGCGUAAUGGUAACGCGUCUCCUUCCUAAGGAGAAGACUCCGGGUUCGAGUCCCGUACGGAACG [U2G C31U G48C], the yeast fitness came to 0.6.

As for GUUCCGUUGGCGUAAUGGUAACGCGUCUCCCUCCUGGGGAGAAGCCUGCGCGUUCGAGGCCCGUACGGAACG [A36G A37G A45C G51C U59G], the yeast fitness was at most 0.5.

GUUCCGUUGGCGUAAUGGUAACGCGUCUCUCUCCUAAGGAGAAGACUGCGCGUUCGAGUCCCGUACGGAACG [C30U G51C]: the yeast fitness worked out at 0.535.

For the variant GUUCCGUUGGCGUAAUGGUAACGCGUCUUCCUCCUAAGGAGUAGACUGCGGGUUCGAGUCCCGUACGGAACG [C29U A42U], the yeast fitness is 0.769.

GUACCGUUGGCGUAAUGGUAACGCGUCUCCCUCCUACGGAGAAGCCUGCGGGUUCGAGUCCCGUACGGAACG [U3A A37C A45C]: the yeast fitness came to 0.6.

For GUUCCGUUGCCGUAAUGGUAACGAGUCUCCCUCCUAAGGAGAAGAUUGCGGGUUCGAGUCCCGUACGGAACG [G10C C24A C46U], the yeast fitness was at most 0.5.

With GUUCCGUUGGCGUAAUGGUAUCGCGUCUCCCUCCUAAGGAGAACACUGCGGGUUCGAGUCCCGUACGGAACG [A21U G44C], the yeast fitness was found to be 0.769.

GUACCGUUGGCGUAAUGGUAACGCGUCUCCCUCCUAAGGAGAAGACUCCGGGUUAGAGUCCCGUAGCGAACG [U3A G48C C55A C66G G67C]: the yeast fitness was at most 0.5.

For the variant GUUCCGUUGGCGUAAUGGUAACGUGUCUCCGUCCUAAGGAGAAGACUGCGGGUUCGAGUCGCGUACGGAACG [C24U C31G C61G], the yeast fitness was 0.513.

For GUUCCGUUCGCGUAAUGGUAACGCGUCUCCCUCCUAAGGAGACGACUGCGGGUUCGUGUCCCAUACGGAACG [G9C A43C A57U G63A], the yeast fitness was at most 0.5.

On to GUUCCGUUUGCGUAAGGGUAACGCGUCUCCCUCCUAAGGAGAAGACUGCGGGUUCGAGUCCCGUACGGAACG [G9U U16G], for which the yeast fitness is 0.612.

For the variant GUUCGGUUGGCGUAAUGGUAACGCGUCUCCCUCCUAAGGAGAAGACUGUGGGUUCGAGUCCCCUACGGAACG [C5G C49U G63C], the yeast fitness was at most 0.5.

As to GUCCCGUUGGCGCAAUGGUAACGCGUCUCCUUCCUAAGGAGAAGACUGCGGGUUCGAGUCCCGUACGGAACG [U3C U13C C31U], the yeast fitness came to 0.801.

Take GUUCUGUUGGCGUAAUGGUAACGCGUCUCCCUCCUACGGCGAAGACUGCGAGUUAGAAUCCCGUACGGAACG [C5U A37C A40C G51A C55A G58A]: the yeast fitness was found to be 0.529.

For the variant GUUCCGUUGGCGUAAUGGUAACGCGUCUCCAUCCUAAGGAGAAGACUGCGGCUUCGGGUCCCGUACGGAACG [C31A G52C A57G], the yeast fitness was at most 0.5.

In the case of GUUCCGUUGGCGUAAUGGUUACGCGUCUUCCUCCUAAGGACAAAACUGCGGGUUCGUGUCCCGUACGGAACG [A20U C29U G41C G44A A57U], the yeast fitness was found to be 0.805.

Consider GUUCCGUUGGCGUAAUGGUAACGCGUCACCCUCCUAAGGAGAAAACUGCAGGUUCGGGUCCCAUACGGAACG [U28A G44A G50A A57G G63A], for which the yeast fitness is at most 0.5.

GGUCCGUUGGCGUAAUGGUAACGCGUCUCCCUCCUAAGGUGAAGACUGCGGGUUCGAGUCCCGUACGGAACG [U2G A40U]: the yeast fitness turned out to be 0.813.
